Bioassay records: PubChem BioAssay, several laboratories
PHOSPHO1 inh: inhibitors of human PHOSPHO1 phosphatase; Q8TCT1; recombinant PHOSPHO1, absorbance phosphatase assay; inhibition, % at 13.3 µM; 290,000 compounds, 1.1% hits; AID 1565; in the data active = inhibition above about 60%
Target sequence (Q8TCT1 whole entry, looked up): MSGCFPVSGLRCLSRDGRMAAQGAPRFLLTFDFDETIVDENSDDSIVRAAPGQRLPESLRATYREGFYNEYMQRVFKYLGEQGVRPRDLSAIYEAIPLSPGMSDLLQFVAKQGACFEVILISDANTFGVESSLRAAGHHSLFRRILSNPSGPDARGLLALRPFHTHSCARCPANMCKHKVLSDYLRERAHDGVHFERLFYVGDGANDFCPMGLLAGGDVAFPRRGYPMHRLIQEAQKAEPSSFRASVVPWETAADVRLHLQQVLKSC
IMP-1 inh: blocks Pseudomonas aeruginosa IMP-1 metallo-beta-lactamase; inhibition, % at 5.6 µM; purified IMP-1, nitrocefin hydrolysis, epi-absorbance fluorescence; AID 1556; 290,000 compounds, 0.45% hits;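 active = inhibition above the mean plus 3 SD of all compounds in the same screening run, cut at about 4.5% in these data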
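Assay system: purified IMP-1; Quantity: IMP-1 0.2 nM before substrate addition; Medium: HEPES buffer pH 7.1 with ZnSO4 and Brij 35; Incubation: 15 min enzyme–compound preincubation, then 25 min nitrocefin reaction, 25 °C; Signal: fluorescence quenching readout, ex 480/em 530 nm; Controls: DMSO with and without IMP-1; Repeats: singlicate testing.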
ARFGAP1 inhibitor: rat ARFGAP1 inhibition; Q62848; Arfgap1-stimulated ARF1 GTP hydrolysis, GDP FP detection; inhibition, % at 16.5 µM; 360,000 compounds, 0.26% hits; AID 651572;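 active = inhibition above a per-plate limit, mean inhibition of low control wells plus 3 SD, cut at about 25% in these data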
Target sequence (Q62848 1-136 limits assumed): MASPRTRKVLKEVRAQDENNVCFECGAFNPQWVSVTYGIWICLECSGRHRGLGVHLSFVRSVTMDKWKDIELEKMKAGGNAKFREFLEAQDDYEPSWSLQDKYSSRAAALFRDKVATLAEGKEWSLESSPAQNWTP
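Assay system: purified rat His6-Arfgap1 residues 1-136 (GAP domain); Reagent: human Δ17 ARF1 bound to GTP; Dosing: 16.5 µM single point, 1.26% DMSO; Times: GTP hydrolysis reaction 2 h at 25 °C; Signal: FP, GDP Alexa 633 tracer displaced from anti-GDP antibody, 620/688 nm; Measure: % inhibition from polarization.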
ASAP1 GAP inh: ASAP1 ArfGAP inhibition | Q9ULH1 | ASAP1-stimulated ARF1 GTP hydrolysis, GDP FP detection | inhibition, % at 16.5 µM | 360,000 compounds, 0.19% hits; in the data active = inhibition above about 25%
VIM-2 inh: blocks Pseudomonas aeruginosa VIM-2 metallo-beta-lactamase; purified VIM-2, nitrocefin hydrolysis, epi-absorbance fluorescence; inhibition, % at 5.6 µM; 290,000 compounds, 0.89% hits;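 active = inhibition above the mean of all tested compounds plus 3 SD, cutoff set per screening run, cut at about 7.5% in these data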;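 note: red hydrolysis product quenches plate fluorescence so inhibitors raise well fluorescence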
Calb FLC: C. albicans growth modulation with fluconazole; C. albicans CaCi-2 (fluconazole-resistant clinical isolate) + fluconazole, Alamar Blue growth, 48 h; growth inhibition, % (no concentration beside the values); 300,000 compounds, 0.57% hits;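 active = growth inhibition above about 58% in most replicates, limit read from the data, passing the limit was not always enough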;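 note: all wells also contain fluconazole at 8 µg/ml as a sub-toxic cotreatment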
Large screens that a line does not name were inactive. In the library only some 2.6% were active in any assay of this set; here they are far more common.

CN1CCCCC(NC(=O)c2ccccc2)C1=O (stereo unspecified)	none (no result: PHOSPHO1 inh, IMP-1 inh, VIM-2 inh, Calb FLC)
CC(C)(C)C1CCC(OC(=O)C[N+]2(C)CCCCC2)CC1 (stereo unspecified)	Calb FLC 78.8
CCn1c(SCC(=O)NC2CCCCC2)nnc1-c1cccs1	none
Cn1c(=O)n(C)c2cc([N+](=O)[O-])c(N3CCN(C(=O)c4ccc(Cl)cc4)CC3)cc21	none
Cc1ccc(/C=N/N(C)C2=NS(=O)(=O)c3ccccc32)cc1	none
Cc1nc2c(C(=O)NCCC3=CCCCC3)c[nH]n2c(=O)c1Cl	PHOSPHO1 inh 82
CC1CN(C(c2ccco2)c2sc3ncnn3c2O)CC(C)O1 (stereo unspecified)	PHOSPHO1 inh 100.2
COc1ccc(/C=C/C(=O)c2ccc([N+](=O)[O-])o2)cc1OC	none (no result: PHOSPHO1 inh, IMP-1 inh, VIM-2 inh)
O=C(c1ccc(N2CCCCC2)c([N+](=O)[O-])c1)N1CCOCC1	none
CN1CCN(C(=S)c2ccc(Br)cc2)CC1	PHOSPHO1 inh 61
CCc1ccc(-c2cc(-c3n[nH]c(=S)n3CC)c3ccccc3n2)cc1	none (no result: ARFGAP1 inhibitor, ASAP1 GAP inh)
O=C(CSc1ccc2nnc(-c3cccs3)n2n1)N1CCCC1	VIM-2 inh 8.1
CC(C)[C@H](NC(=O)c1ccccc1Cl)C(=O)Nc1nc(-c2ccccn2)cs1	none
CCOc1ccc(-c2[nH]ncc2-c2ccc(OC)c(OC)c2)c(O)c1	none (no result: Calb FLC)
CCN(CC)C(=O)/C(=C/c1ccc2c(c1)OCO2)NC(=O)c1ccc(Br)cc1	Calb FLC 90.6
Cc1ccc2cc(CN(C(=O)c3ccco3)c3ccccc3)c(=O)[nH]c2c1	none
CCN(CC)CCCNC(=O)c1ccc(Cl)c(S(=O)(=O)Nc2ccccc2OC)c1	none
CCCCCCN1CCN(C2CN(C3CCCCC3)S(=O)(=O)C2)CC1 (stereo unspecified)	none (no result: PHOSPHO1 inh, IMP-1 inh, VIM-2 inh, Calb FLC)
CC(C)c1ccc(/C=c2\sc3nc(-c4ccncc4)nn3c2=O)cc1	none
N#CCCN1CCN(C(=S)c2ccc(-c3cc(Cl)ccc3Cl)o2)CC1	PHOSPHO1 inh 74
CCc1nnc(NC(=O)CSc2nnc(Cc3ccccc3)n2-c2ccccc2)s1	none
CCOc1ccccc1CN1CCN(Cc2cn(C)nc2-c2ccccc2)CC1CCO (stereo unspecified)	PHOSPHO1 inh 60
C=CC(=O)NC1CCCCN(CCC)C1=O (stereo unspecified)	none (no result: PHOSPHO1 inh, IMP-1 inh, VIM-2 inh, Calb FLC)
Cn1cc(CC(=O)Nc2ccc(Nc3cccnc3)c(Br)c2)c2ccccc21	none (no result: PHOSPHO1 inh, IMP-1 inh, VIM-2 inh, Calb FLC)
CC(C)C[C@H]1COc2cccc(N3CCN(Cc4ccccc4F)CC3)c2S(=O)(=O)N1	none (no result: PHOSPHO1 inh, IMP-1 inh, VIM-2 inh, Calb FLC)
COc1ccc(CCNc2ncnc3sc(C)cc23)cc1OC	Calb FLC 107
S=c1[nH]nc(-c2ccc(Cl)cc2Cl)n1-c1ccc2c(c1)OCCO2	VIM-2 inh 9.2
CCCc1[nH][nH]c(=O)c1C(c1ccccc1)C(C#N)C#N (stereo unspecified)	VIM-2 inh 9.1
O=C(O)CNC(=O)/C(=C\c1ccc2c(c1)OCO2)NC(=O)c1ccc(Br)cc1	none
O=C(CCCN1C(=O)/C(=C\c2cccs2)SC1=S)Nc1ccc(C(=O)O)cc1	none
COc1ccc(C=NN(C)C(=O)Nc2cccc(Cl)c2)cc1OC	none (no result: PHOSPHO1 inh, IMP-1 inh, VIM-2 inh, Calb FLC)
CCn1c(-c2cc(-c3cccc(OC)c3)nc3ccccc23)n[nH]c1=S	PHOSPHO1 inh 92
COc1ccc(C2N=C(Nc3ccc(C)cc3)Nc3nc(C)cc(=O)n32)cc1 (stereo unspecified)	Calb FLC 109.9
CCn1c(-c2cc(-c3ccccc3)sc2N)n[nH]c1=S	PHOSPHO1 inh 77
COC(=O)C1=C(C)N(Cc2ccccc2C(F)(F)F)C(=NCc2ccc(C(F)(F)F)cc2)NC1c1cccc(Cl)c1 (stereo unspecified)	none (no result: PHOSPHO1 inh, IMP-1 inh, VIM-2 inh, Calb FLC)
CCCNC(=O)C1(C)CCCN(C(=O)c2ccc3snnc3c2)C1 (stereo unspecified)	none (no result: PHOSPHO1 inh, IMP-1 inh, VIM-2 inh, Calb FLC)
CC1=C/C(=N\NC(=S)NCCc2ccccc2)CC(C)(C)C1	Calb FLC 96
